The results in this text go back to ChEMBL document CHEMBL3232902, “PMPA and PMEA prodrugs for the treatment of HIV infections and human papillomavirus (HPV) associated neoplasia and cancer” (Eur J Med Chem, 2014).

Series [1] concerns Human immunodeficiency virus 1. The series can be described thus: Antiviral activity against Human immunodeficiency virus 1 3B infected in human CEM cells assessed as inhibition of virus-induced giant cell formation after 4 to 5 days by microscopic analysis. It counts as functional, organism-based, CCRF-CEM. In outline:
(§1)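 CEM cells (~3×10^5/mL) were infected with 100 CCID50/mL HIV-1 IIIB or HIV-2 ROD with compound dilutions. After 4–5 days at 37°C, syncytium formation was scored microscopically. EC50 is the concentration inhibiting giant cell formation by 50%.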

The subject of series [2] is Human immunodeficiency virus 2. Kind of series: Antiviral activity against Human immunodeficiency virus type 2 ROD infected in human CEM cells assessed as inhibition of virus-induced giant cell formation after 4 to 5 days by microscopic analysis. The series is classed as functional, organism-based, ISOLATE ROD, CCRF-CEM. In outline:
as §1

The test system of series [3] is CCRF-CEM. Kind of series: (§2) Cytotoxicity against human CEM cells. The series is classed as cell-based. As to conditions: ccrf-cem.
In series [4] the test system is Human alphaherpesvirus 1. The series can be described thus: Antiviral activity against Herpes simplex virus KOS infected in HEL cells assessed as inhibition of virus-induced cytopathicity. The series is classed as functional, organism-based. In outline: (§3)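 Confluent HEL cell cultures were inoculated with 100 CCID50 of virus in the presence of varying compound concentrations. Cytopathicity or plaque formation was scored once untreated infected controls reached completion. EC50 is the concentration inhibiting virus-induced cytopathicity by 50%.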
A general note: Cytopathic effects are the visible damage that an infection or toxin causes in cultured cells.

The test system of another series is Human alphaherpesvirus 2. The series can be described thus: Antiviral activity against Herpes simplex virus G infected in HEL cells assessed as inhibition of virus-induced cytopathicity. It counts as functional, organism-based, strain G. In outline:
as §3

The next series concerns L1210. Kind of series: Cytostatic activity against mouse L1210 cells after 48 hrs by coulter counting analysis. The series is classed as functional, cell-based. In outline: (§4)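 (5-7.5)×10^4 cells/well were incubated with compound at 37°C, for 48 h (L1210) or 72 h (CEM, HeLa), then counted by Coulter counter. IC50 is the concentration inhibiting proliferation by 50%.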
Series [5] relates to CCRF-CEM. Kind of series: Cytostatic activity against human CEM cells after 72 hrs by coulter counting analysis. The series is classed as functional, cell-based. In outline:
as §4

Series [6] relates to HeLa. Kind of series: Cytostatic activity against human HeLa cells after 72 hrs by coulter counting analysis. The series is classed as functional, cell-based. In outline: as §4
In another series the test system is SiHa. The series can be described thus: Antiproliferative activity against human SiHa cells infected with HPV-16 after 72 hrs by flow cytometric analysis. The series is classed as functional, cell-based. In outline: (§5)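 SiHa (HPV16+), HeLa (HPV18+) and C33A (HPV-) cervical carcinoma lines grown in DMEM with 10% FBS at 37°C, 5% CO2. Seeded 4×10^3 cells/well and left to adhere 24 h. Treated in triplicate with 1, 10 and 100 μM of compound formulated in ~1% DMSO/PBS pH 7.4.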

Series [7] has as its system HeLa. Kind of series: Antiproliferative activity against human HeLa cells infected with HPV-18 after 72 hrs by flow cytometric analysis. It counts as functional, cell-based. As to conditions: hela. In outline:
as §5

A short description of series [8]: Antiproliferative activity against human C33A cells after 72 hrs by flow cytometric analysis. The series is classed as cell-based, C-33-A. As to conditions: c-33-a. In outline: as §5
A general note: Flow cytometry measures light scatter and fluorescence of single cells or particles in a stream.

Series [9] is described as follows: as §2. It counts as cell-based, CCRF-CEM. Particulars: CEM (CCRF-CEM) cells.
In series [10] the test system is Human alphaherpesvirus 1. Kind of series: Antiviral activity against thymidine kinase-deficient acyclovir-resistant Herpes simplex virus KOS infected in HEL cells assessed as inhibition of virus-induced cytopathicity. It counts as functional, organism-based. As to conditions: Human alphaherpesvirus 1, KOS. In outline:
as §3

The test system of another series is Vaccinia virus. Kind of series: Antiviral activity against Vaccinia virus Lederle infected in HEL cells assessed as inhibition of virus-induced cytopathicity. The series is classed as functional, organism-based. Particulars: Orthopoxvirus vaccinia. In outline: as §3
Series [11] can be described thus: Cytotoxicity against HEL cells assessed as change in cellular morphology by microscopic analysis. Particulars: human, read-out: MIC. The series is classed as cell-based. In outline: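 Uninfected HEL monolayers were exposed to compound. Minimal cytotoxic concentration is the concentration causing microscopically visible alteration of cell morphology.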
A short description of series [12]: Prodrug activation assessed as carboxypeptidase Y (unknown origin)-mediated aminoacyl phosphonamidate ester formation at 3 mg at 25 degC up to 12 hrs by [31P]-NMR analysis. In outline: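 Compound (3.0 mg) in acetone-d6 plus Trizma buffer pH 7.6 was recorded by 31P NMR at 25°C as control. Carboxypeptidase Y (0.1 mg in Trizma) was then added, and spectra were taken every 7 min over 12 h at 25°C.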

Series [13] is described as follows: Cytotoxicity against human MT2 cells.
Series [14] relates to Human immunodeficiency virus 1. Kind of series: microbe, parasite or virus in culture. As to conditions: Human immunodeficiency virus 1, 3B, MT2.

Regarding `C[C@H](Cn1cnc2c(N)ncnc21)OCP(=O)(N[C@@H](C)C(=O)OCC(C)(C)C)Oc1cccc2ccccc12` (mixture of isomers), the EC50 – broadly, the concentration giving half of the maximal effect – in series [1] (ccrf-cem) stood at 3 nM; in [2] (ccrf-cem), 4 nM; in the series on Human alphaherpesvirus 1 [4] (hel) it was 2000 nM; with Human alphaherpesvirus 2 (hel), 800 nM. In addition, it took 3900 nM to reach half-maximal cytotoxicity with CCRF-CEM [3] (CC50). In addition, the half-inhibitory concentration (IC50) (as a rule, the concentration that inhibits the measured activity by half) came out at 2200 nM with L1210 (l1210); 3900 nM with CCRF-CEM [5] (ccrf-cem); 12000 nM with HeLa [6] (hela); 7800 nM in the series on SiHa; 6200 nM in the series with HeLa [7]; 6000 nM in series [8].

Regarding `C[C@H](NP(=O)(COCCn1cnc2c(N)ncnc21)Oc1cccc2c1CCCC2)C(=O)OCC(C)(C)C` (stereo not given in full), the EC50 turned out to be 17 nM in series [1] (Human immunodeficiency virus 1, 3B, CCRF-CEM); 7 nM in [2] (Human immunodeficiency virus 2, ISOLATE ROD, CCRF-CEM); 130 nM in the series on Human alphaherpesvirus 1 [4] (Human alphaherpesvirus 1, KOS, HEL); 50 nM in the series with Human alphaherpesvirus 2 (Human alphaherpesvirus 2, strain G, HEL); 120 nM in the series on Human alphaherpesvirus 1 [10]; 1300 nM in the series on Vaccinia virus. Besides, the CC50 (in general, the concentration at which the toxic effect on the cells reaches its halfway point) in series [9] was 19 nM. Further, the MCC in series [11] is over 100 µM. For the same compound, the half-maximal inhibitory concentration (IC50) in the series with L1210 (Mus musculus, L1210, 48 h) worked out at 26 nM; in the series with CCRF-CEM [5] (Homo sapiens, CCRF-CEM, 72 h), 19 nM; with HeLa [6] (Homo sapiens, HeLa, 72 h) it was 450 nM. Further, in series [12], the Drug metabolism result is “metabolite_detected”.

`CC(C)OC(=O)[C@H](C)N[P@](=O)(CO[C@H](C)Cn1cnc2c(N)ncnc21)Oc1ccccc1` [TENOFOVIR ALAFENAMIDE] came in with a CC50 in series [13] of 40000 nM. For the same compound, the 50% effective concentration (EC50) in series [14] was 5 nM.
